Assay results from ChEMBL document CHEMBL1938297, “Synthesis, radiofluorination and pharmacological evaluation of a fluoromethyl spirocyclic PET tracer for central σ1 receptors and comparison with fluoroalkyl homologs” (Bioorg Med Chem, 2012).

Experiments:
Liver [1] = test: Biodistribution in CD1 mouse liver at 300 kBq, iv after 30 mins by gamma counting; type: ADME, organism-based; conditions: in vivo, 0.5 h
How it was run: (§1)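 Female CD-1 mice received the 18F tracer iv at 300 kBq in 0.9% NaCl containing 5% ethanol; 3–6 animals per time point (5, 30, 60, 120 min p.i.). Animals anaesthetized, blood and urine collected, killed by cervical luxation, organs dissected and weighed, counted in calibrated gamma counter. %ID/g = tissue counts / initial dose counts / tissue weight; mean with SD.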

Heart [2] = test: Biodistribution in CD1 mouse heart at 300 kBq, iv after 5 mins by gamma counting; type: ADME, organism-based; conditions: in vivo; how it was run: as §1
Urinary bladder [3] = test: Biodistribution in CD1 mouse bladder at 300 kBq, iv after 30 mins by gamma counting; type: ADME, organism-based; conditions: in vivo, 0.5 h
How it was run: (§2)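 Female CD-1 mice received [18F]1 (300 kBq) i.v.; 3–6 animals per time point anesthetized at 5, 30, 60 or 120 min p.i., blood and urine collected, animals euthanized by cervical dislocation, organs dissected and weighed. Radioactivity counted in a calibrated gamma counter; % ID/g = tissue counts / initial dose counts / tissue weight; means with SD.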

Mus musculus [4] = test: Biodistribution in CD1 mouse thymus at 300 kBq, iv after 120 mins by gamma counting; type: ADME, organism-based; conditions: in vivo, 2 h; how it was run: as §1
[5] = Ratio of biodistribution in anterior olfactory bulb to facial nucleus in brain saggital section of CD1 mouse at 24 MBq, iv after 45 mins; type: ADME, organism-based; conditions: in vivo, 0.75 h
How it was run: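 Female CD-1 mouse given 24 MBq radiotracer i.v. and killed at 45 min. The brain hemispheres were frozen in isopentane (−35 °C), cut into 12 µm sagittal cryosections and exposed to 18F-sensitive phosphor screens. Regional uptake was expressed as a target-to-nontarget ratio, with the anterior olfactory bulb as the nontarget reference.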

Liver [6] = test: Biodistribution in CD1 mouse liver at 300 kBq, iv after 60 mins by gamma counting; type: ADME, organism-based; conditions: in vivo, 1 h; how it was run: as §1
Blood [7] = test: Biodistribution in CD1 mouse blood at 300 kBq, iv after 5 mins by gamma counting; type: ADME, organism-based; conditions: in vivo; how it was run: as §2
Muscle tissue = test: Biodistribution in CD1 mouse muscle at 300 kBq, iv after 60 mins by gamma counting; type: ADME, organism-based; conditions: in vivo, 1 h; how it was run: as §1
Mus musculus [8] = test: Biodistribution in CD1 mouse large intestine at 300 kBq, iv after 5 mins by gamma counting; type: ADME, organism-based; conditions: in vivo; how it was run: as §1
Striatum = test: Biodistribution in CD1 mouse striatum in brain saggital section at 24 MBq, iv at 45 mins by autoradiography; type: ADME, organism-based; conditions: in vivo, 0.75 h
How it was run: (§3)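 Ex vivo autoradiography: female CD-1 mouse given 18F tracer iv (24 MBq), killed 45 min p.i.; brain hemispheres frozen in isopentane (−35 °C), 12 µm sagittal cryostat sections thaw-mounted, air-dried and exposed to 18F-sensitive phosphor screens. Regional uptake compared with anterior olfactory bulb as nontarget region (target-to-nontarget ratio).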

Cerebellum = test: Biodistribution in CD1 mouse cerebellum at 300 kBq, iv after 120 mins by gamma counting; type: ADME, organism-based; conditions: in vivo, 2 h; how it was run: as §2
Spleen = test: Biodistribution in CD1 mouse spleen at 300 kBq, iv after 60 mins by gamma counting; type: ADME, organism-based; conditions: in vivo, 1 h; how it was run: as §1
Kidney [9] = test: Biodistribution in CD1 mouse kidney at 300 kBq, iv after 30 mins by gamma counting; type: ADME, organism-based; conditions: in vivo, 0.5 h; how it was run: as §1
[10] = Biodistribution in CD1 mouse intestinal content at 300 kBq, iv after 30 mins by gamma counting; type: ADME, organism-based, Intestine; conditions: in vivo, 0.5 h; how it was run: as §1
Mus musculus [11] = test: Biodistribution in CD1 mouse dorsomedial hyphalmus in brain saggital section at 24 MBq, iv at 45 mins by autoradiography; type: ADME, organism-based; conditions: in vivo, 0.75 h
How it was run: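 Female CD-1 mouse given [18F]1 (24 MBq) i.v. and sacrificed at 45 min. Brain hemispheres frozen in isopentane (−35 °C), cut into 12 µm sagittal cryosections, thaw-mounted, air-dried and exposed to 18F-sensitive storage phosphor screens. Anterior olfactory bulb served as nontarget region for target-to-nontarget ratios.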

[12] = Metabolic stability in CD1 mouse brain homogenates assessed as compound remaining at 191 MBq, iv after 30 mins by radio-HPLC/TLC analysis; type: ADME, organism-based; conditions: brain homogenate, read-out: Stability
How it was run: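 Female CD-1 mice were injected with the radiotracer via the tail vein and killed at 30 or 60 min p.i. Whole brains (n = 2 per time) were homogenised in 50 mM TRIS–HCl pH 7.4 at 4 °C and extracted twice with ice-cold acetonitrile. Concentrated extracts were analysed by radio-HPLC and radio-TLC to give % parent versus radiometabolites.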

Mus musculus [13] = test: Biodistribution in CD1 mouse small intestine at 300 kBq, iv after 60 mins by gamma counting; type: ADME, organism-based; conditions: in vivo, 1 h; how it was run: as §1
Mus musculus [14] = test: Biodistribution in CD1 mouse fat at 300 kBq, iv after 120 mins by gamma counting; type: ADME, organism-based, Adipose tissue; conditions: in vivo, 2 h; how it was run: as §2
Mus musculus [15] = test: Biodistribution in CD1 mouse adrenals at 300 kBq, iv after 30 mins by gamma counting; type: ADME, organism-based, Adrenal gland; conditions: in vivo, 0.5 h; how it was run: as §2
[16] = Biodistribution in CD1 mouse intestinal content at 300 kBq, iv after 5 mins by gamma counting; type: ADME, organism-based, Intestine; conditions: in vivo; how it was run: as §1
Mus musculus [17] = test: Biodistribution in CD1 mouse large intestine at 300 kBq, iv after 120 mins by gamma counting; type: ADME, organism-based; conditions: in vivo, 2 h; how it was run: as §1
[18] = Chemical stability of the compound in 0.9% NaCl solution at pH 7.2 assessed as compound remaining after 2 hrs by radio-HPLC/TLC analysis; type: physicochemical; conditions: read-out: Stability
How it was run: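 Radiotracer incubated 120 min at 40 °C in 0.9% NaCl (pH 7.2), phosphate-saline (0.1 M sodium phosphate, 0.15 M NaCl, pH 7.2) or 0.01 M TRIS–HCl (pH 7.4 at 21 °C). Aliquots were taken at set times and analysed by radio-TLC on silica and by gradient radio-HPLC on RP-18 (MeCN/20 mM ammonium acetate, 254 nm), giving % unchanged tracer; n = 2.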

Mus musculus [19] = test: Biodistribution in CD1 mouse lateral periaqueductal gray in brain saggital section at 24 MBq, iv at 45 mins by autoradiography; type: ADME, organism-based; conditions: in vivo, 0.75 h; how it was run: as §3
Heart [20] = test: Biodistribution in CD1 mouse heart at 300 kBq, iv after 60 mins by gamma counting; type: ADME, organism-based; conditions: in vivo, 1 h; how it was run: as §1
Mus musculus [21] = test: Biodistribution in CD1 mouse gonads at 300 kBq, iv after 60 mins by gamma counting; type: ADME, organism-based, Gonad; conditions: in vivo, 1 h; how it was run: as §2
Blood [22] = test: Biodistribution in CD1 mouse blood at 300 kBq, iv after 60 mins by gamma counting; type: ADME, organism-based; conditions: in vivo, 1 h; how it was run: as §2
Mus musculus [23] = test: Biodistribution in CD1 mouse gonads at 300 kBq, iv after 30 mins by gamma counting; type: ADME, organism-based, Gonad; conditions: in vivo, 0.5 h; how it was run: as §2
Mus musculus [24] = test: Biodistribution in CD1 mouse large intestine at 300 kBq, iv after 60 mins by gamma counting; type: ADME, organism-based; conditions: in vivo, 1 h; how it was run: as §1
Femur [25] = test: Biodistribution in CD1 mouse femur at 300 kBq, iv after 5 mins by gamma counting; type: ADME, organism-based; conditions: in vivo; how it was run: as §2
[26] = Biodistribution in CD1 mouse intestinal content at 300 kBq, iv after 60 mins by gamma counting; type: ADME, organism-based, Intestine; conditions: in vivo, 1 h; how it was run: as §1
Femur [27] = test: Biodistribution in CD1 mouse flushed femur at 300 kBq, iv after 30 mins by gamma counting; type: ADME, organism-based; conditions: in vivo, 0.5 h; how it was run: as §2
Kidney [28] = test: Biodistribution in CD1 mouse kidney at 300 kBq, iv after 5 mins by gamma counting; type: ADME, organism-based; conditions: in vivo; how it was run: as §1
Femur [29] = test: Biodistribution in CD1 mouse femur at 300 kBq, iv after 120 mins by gamma counting; type: ADME, organism-based; conditions: in vivo, 2 h; how it was run: as §2
Urinary bladder [30] = test: Biodistribution in CD1 mouse bladder at 300 kBq, iv after 60 mins by gamma counting; type: ADME, organism-based; conditions: in vivo, 1 h; how it was run: as §2

SMILES: [18F]CC1OC2(CCN(Cc3ccccc3)CC2)c2ccccc21 (centres undefined)
- Drug uptake (Liver [1]): 6.68 % ID/g
- Drug uptake (Heart [2]): 7.33 % ID/g
- Drug uptake (Urinary bladder [3]): 3.86 % ID/g
- Drug uptake (Mus musculus [4]): 2.52 % ID/g
- Ratio [5]: 1.34
- Drug uptake (Liver [6]): 3.98 % ID/g
- Drug uptake (Blood [7]): 0.73 % ID/g
- Drug uptake (Muscle tissue): 0.97 % ID/g
- Drug uptake (Mus musculus [8]): 0.91 % ID/g
- Drug uptake (Striatum): Active
- Drug uptake (Cerebellum): 4.02 % ID/g
- Drug uptake (Spleen): 5.3 % ID/g
- Drug uptake (Kidney [9]): 9.61 % ID/g
- Drug uptake [10]: 0.4 % ID/g
- Drug uptake (Mus musculus [11]): Active
- remaining at 0.5 h [12]: 90%
- Drug uptake (Mus musculus [13]): 23.46 % ID/g
- Drug uptake (Mus musculus [14]): 2.08 % ID/g
- Drug uptake (Mus musculus [15]): 13.39 % ID/g
- Drug uptake [16]: 0.39 % ID/g
- Drug uptake (Mus musculus [17]): 1.46 % ID/g
- remaining at 2 h [18]: 96.9%
- Drug uptake (Mus musculus [19]): Active
- Drug uptake (Heart [20]): 2.96 % ID/g
- Drug uptake (Mus musculus [21]): 3.28 % ID/g
- Drug uptake (Blood [22]): 0.16 % ID/g
- Drug uptake (Mus musculus [23]): 4.75 % ID/g
- Drug uptake (Mus musculus [24]): 0.92 % ID/g
- Drug uptake (Femur [25]): 2.32 % ID/g
- Drug uptake [26]: 0.32 % ID/g
- Drug uptake (Femur [27]): 1.42 % ID/g
- Drug uptake (Kidney [28]): 14.93 % ID/g
- Drug uptake (Femur [29]): 1.92 % ID/g
- Drug uptake (Urinary bladder [30]): 1.42 % ID/g
